SIAE inh – blocks human sialic acid acetylesterase; AID 1053197; 370,000 tested, 0.69% active; Q9HAT2; SIAE FP-Rh probe binding, fluorescence polarization; inhibition, % at 9.66 µM;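 active = inhibition above a cutoff: mean of compounds within the control limits plus 3 SD of those, cut at about 17% in these data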
Target sequence (Q9HAT2 whole entry, looked up): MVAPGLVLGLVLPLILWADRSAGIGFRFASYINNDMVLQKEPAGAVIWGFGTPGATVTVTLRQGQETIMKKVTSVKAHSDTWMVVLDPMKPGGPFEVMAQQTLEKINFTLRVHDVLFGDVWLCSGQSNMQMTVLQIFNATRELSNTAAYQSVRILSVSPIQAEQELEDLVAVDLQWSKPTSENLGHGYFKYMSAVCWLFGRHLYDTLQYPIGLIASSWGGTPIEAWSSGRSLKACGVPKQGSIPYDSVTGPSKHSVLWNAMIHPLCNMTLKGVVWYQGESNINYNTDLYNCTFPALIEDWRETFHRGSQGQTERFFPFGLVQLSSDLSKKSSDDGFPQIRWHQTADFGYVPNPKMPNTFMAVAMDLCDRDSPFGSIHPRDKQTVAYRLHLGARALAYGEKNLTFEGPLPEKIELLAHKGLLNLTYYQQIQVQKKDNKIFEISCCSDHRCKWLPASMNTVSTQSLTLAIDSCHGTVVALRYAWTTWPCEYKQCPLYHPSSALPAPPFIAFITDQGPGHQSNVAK
ARNT TACC3 PPI – disruptors of human ARNT/TACC3 interaction; Q9Y6A5; AlphaScreen His-ARNT PAS-B/GST-TACC3 binding, luminescence; TACC3 fragment carries E629A point mutation; inhibition, % at 9.99 µM; 390,000 tested, 0.66% active; AID 623870;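 active = mean inhibition of replicates at least 50% and at least half of replicates each reaching 50%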
TCR-CD3 inh – blocks the human TCR-CD3 interaction; inhibition, % at 9.4 µM; TAMRA-labeled TCR probe fluorescence, biochemical; 360,000 tested, 0.37% active; in the data active = inhibition above about 19%;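 note: recombinant mutant TCR 2C K166C tagged with TAMRA read by polarization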
ABHD4 inh – inhibitors of mouse ABHD4; purified mABHD4, FP-Rh probe fluorescence polarization; inhibition, % at 8.92 µM; Q8VD66; 370,000 tested, 0.54% active;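 active = inhibition exceeding the mean over every tested compound plus 3 SD, cut at about 30% in these data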
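Test system: mABHD4 protein | Buffer or medium: HEPES pH 7.0 buffer, 150 mM NaCl, 0.01% Pluronic F-127 | Probe or stimulus: FP-Rh fluorescent activity-based probe, added after compound pre-incubation | Timing: Pre-incubation 45 min, probe exposure 60 min, at 25 °C | Technique: Fluorescence polarization, excitation 525 nm, emission 598 nm, BODIPY TMR filters | Repeats: Single well per compound (singlicate)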
HTRA1 inhibitor – blocks human HTRA1 serine peptidase. 340,000 tested, 0.5% active. inhibition, % at 5.96 µM. recombinant HTRA1, FP-rhodamine activity-based probe, fluorescence polarization. AID 504803. Q92743; in the data active = inhibition above about 36%
ABHD4 confirm – confirmation of mouse ABHD4 inhibitors | inhibition, % at 8.92 µM | purified mABHD4, FP-Rh probe fluorescence polarization | AID 720658 | shares compounds with ABHD4 inh | 1,800 tested, 55% active;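 active = mean inhibition across replicates above the hit cutoff set in the primary screen, cut at about 30% in these data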
Numbers stand for hits. In the library only some 1.8% were active in any assay of this set; here they are far more common.

Results for COc1ccc(CN(C)C[C@H]2Oc3ccc(NC(=O)Cc4cn(C)c5ccccc45)cc3C(=O)N([C@@H](C)CO)C[C@@H]2C)cc1 ?
ARNT TACC3 PPI: inactive

How did C[C@H]1CN([C@@H](C)CO)C(=O)c2cc(NC(=O)CCC(F)(F)F)ccc2O[C@@H]1CN(C)S(=O)(=O)c1cccs1 do in these assays?
ARNT TACC3 PPI: inactive

How did C[C@@H]1CCCCO[C@H](CN(C)CC2CCCCC2)[C@H](C)CN([C@H](C)CO)C(=O)c2cc(NC(=O)Cc3ccccc3)ccc2O1 do in these assays?
ARNT TACC3 PPI: inactive

What do the screens show for `Cc1cc(-c2nc3cccnc3s2)ccc1NS(=O)(=O)c1cccs1`?
SIAE inh: inactive; ARNT TACC3 PPI: inactive; TCR-CD3 inh: inactive; ABHD4 inh: 46.1; HTRA1 inhibitor: inactive; ABHD4 confirm: inactive

How did O=C(N[C@@H]1CC[C@H](CCNS(=O)(=O)c2ccccc2)O[C@H]1CO)c1cccc(F)c1 do in these assays?
ARNT TACC3 PPI: inactive

Results for Cc1nc2c(-c3ccccc3)c(C)[nH]n2c(=O)c1Cc1ccccc1 ?
SIAE inh: inactive; TCR-CD3 inh: inactive; ABHD4 inh: inactive

How did O=C(C[C@H]1C[C@@H]2c3cc(NC(=O)Nc4ccc(C(F)(F)F)cc4)ccc3O[C@@H]2[C@@H](CO)O1)NCc1cccnc1 do in these assays?
ARNT TACC3 PPI: inactive

Results for COc1ccc(CNC(=O)/C=C/c2ccc(S(=O)(=O)N3CCOCC3)cc2)cc1 ?
SIAE inh: inactive; ARNT TACC3 PPI: inactive; TCR-CD3 inh: inactive; ABHD4 inh: inactive; HTRA1 inhibitor: inactive

How did O=C(C1CC1)N1CCc2cc(Br)cc(S(=O)(=O)NCc3ccco3)c21 do in these assays?
SIAE inh: inactive; ARNT TACC3 PPI: inactive; TCR-CD3 inh: inactive; ABHD4 inh: inactive; HTRA1 inhibitor: inactive

Results for CS(=O)(=O)c1cccc(-c2nnc(NC(=O)c3ccc4ncsc4c3)o2)c1 ?
SIAE inh: inactive; ARNT TACC3 PPI: inactive; TCR-CD3 inh: inactive; ABHD4 inh: inactive; HTRA1 inhibitor: inactive

Results for CCCCOc1ccc(CSC(=N)N)cc1Cl ?
SIAE inh: inactive; ARNT TACC3 PPI: inactive; TCR-CD3 inh: inactive; ABHD4 inh: 38; HTRA1 inhibitor: inactive; ABHD4 confirm: inactive

How did COc1ccc(C(=O)Oc2cc(OC)cc(OC)c2C(C)=O)cc1 do in these assays?
SIAE inh: inactive; ARNT TACC3 PPI: inactive; TCR-CD3 inh: inactive; ABHD4 inh: 38.1; HTRA1 inhibitor: inactive; ABHD4 confirm: 41.4

How did CCC(C)c1ccccc1NC(=O)COC(=O)c1ccc(C)c(NC(=O)c2ccco2)c1 (configuration not stated) do in these assays?
SIAE inh: inactive; ARNT TACC3 PPI: inactive; TCR-CD3 inh: inactive; ABHD4 inh: 49; HTRA1 inhibitor: inactive; ABHD4 confirm: inactive

What do the screens show for `COc1ccc(S(=O)(=O)Nc2ccc3c(c2)C(=O)N([C@H](C)CO)C[C@H](C)[C@H](CN(C)C)OCCCC[C@H](C)O3)cc1`?
ARNT TACC3 PPI: inactive

How did C[C@@H]1CN([C@H](C)CO)C(=O)c2cc(NC(=O)Nc3ccc(F)cc3)ccc2O[C@@H]1CN(C)C do in these assays?
ARNT TACC3 PPI: inactive

Results for CC(C)NC(=O)Nc1ccc2c(c1)C(=O)N([C@@H](C)CO)C[C@@H](C)[C@@H](CN(C)C(=O)C1CCCCC1)OCCCC[C@H](C)O2 ?
ARNT TACC3 PPI: inactive

How did COc1ccc(N2CC(C(=O)Nc3ccc([N+](=O)[O-])cc3Br)CC2=O)cc1 (configuration not stated) do in these assays?
SIAE inh: inactive; ARNT TACC3 PPI: inactive; TCR-CD3 inh: inactive; ABHD4 inh: inactive; HTRA1 inhibitor: inactive

How did CC(C)(C)c1ccc(C(=O)N2CCNCC2)cc1 do in these assays?
SIAE inh: inactive; ARNT TACC3 PPI: inactive; TCR-CD3 inh: inactive; ABHD4 inh: inactive; HTRA1 inhibitor: inactive

How did COc1cccc2sc(NN)nc12 do in these assays?
SIAE inh: inactive; ARNT TACC3 PPI: inactive; TCR-CD3 inh: inactive; ABHD4 inh: 92; HTRA1 inhibitor: inactive; ABHD4 confirm: 44

How did Cc1cccc(N=Cc2cc3c(cc2[N+](=O)[O-])OCO3)c1 do in these assays?
SIAE inh: inactive; ARNT TACC3 PPI: inactive; TCR-CD3 inh: inactive; ABHD4 inh: 41; HTRA1 inhibitor: 40; ABHD4 confirm: inactive

How did O=C(Cc1cccc2ccccc12)N/N=C/c1ccc(Sc2cccc3cccnc23)o1 do in these assays?
SIAE inh: inactive; TCR-CD3 inh: inactive; ABHD4 inh: inactive

How did COc1ccc(OCCn2cc(/C=N/NC(=O)c3ccncc3)c3ccccc32)cc1 do in these assays?
SIAE inh: inactive; ARNT TACC3 PPI: inactive; TCR-CD3 inh: inactive; ABHD4 inh: inactive; HTRA1 inhibitor: inactive

What do the screens show for `Cc1cc(C)nc(OC(C(=O)O)C(OCC(C)C)(c2ccccc2)c2ccccc2)n1` (configuration not stated)?
SIAE inh: inactive; ARNT TACC3 PPI: inactive; TCR-CD3 inh: inactive; ABHD4 inh: inactive; HTRA1 inhibitor: inactive

What do the screens show for `Cc1noc(C)c1NC(=O)Nc1ccc2c(c1)C(=O)N([C@H](C)CO)C[C@H](C)[C@H](CN(C)C(=O)Nc1ccc3c(c1)OCO3)OCCCC[C@H](C)O2`?
ARNT TACC3 PPI: inactive

What do the screens show for `Cc1ccc2c(c1)c(Sc1ccccc1)c(CC(=O)O)n2C`?
SIAE inh: inactive; TCR-CD3 inh: inactive; ABHD4 inh: 30.3; HTRA1 inhibitor: inactive; ABHD4 confirm: 34.6

What do the screens show for `Cc1noc(C)c1NC(=O)NCC[C@@H]1CC[C@H](NC(=O)c2ccc(F)cc2)[C@@H](CO)O1`?
ARNT TACC3 PPI: inactive

Results for C(=NNc1ccc2ccccc2n1)c1ccccn1 ?
SIAE inh: inactive; TCR-CD3 inh: inactive; ABHD4 inh: 44.5; ABHD4 confirm: inactive

What do the screens show for `CCOc1cc(/C=C2/C(=O)NN(c3cccc(Cl)c3)C2=O)ccc1O`?
SIAE inh: inactive; ARNT TACC3 PPI: inactive; TCR-CD3 inh: inactive; ABHD4 inh: 36; HTRA1 inhibitor: inactive; ABHD4 confirm: 38

How did Cc1nc2ccccc2n1CC(=O)c1ccccc1 do in these assays?
SIAE inh: inactive; ARNT TACC3 PPI: inactive; TCR-CD3 inh: inactive; ABHD4 inh: inactive; HTRA1 inhibitor: inactive

How did Brc1ccc(-c2csc(N3CCNCC3)n2)cc1 do in these assays?
SIAE inh: inactive; ABHD4 inh: 61; ABHD4 confirm: 75

What do the screens show for `O=C1S/C(=C\c2ccc(O)c([N+](=O)[O-])c2)C(=O)N1c1ccccc1Cl`?
SIAE inh: inactive; ARNT TACC3 PPI: inactive; TCR-CD3 inh: inactive; ABHD4 inh: 54.8; HTRA1 inhibitor: inactive; ABHD4 confirm: 44.1

How did COc1ccc(Cc2nnc(N/N=C/c3ccc(Br)cc3)[nH]c2=O)cc1OC do in these assays?
SIAE inh: inactive; ARNT TACC3 PPI: inactive; TCR-CD3 inh: inactive; ABHD4 inh: inactive; HTRA1 inhibitor: inactive

Screening data deposited in PubChem by several laboratories.
